Source: ChEMBL document CHEMBL1671867, “Novel polymyxin derivatives carrying only three positive charges are effective antibacterial agents” (Antimicrob Agents Chemother, 2008)
≈ marks a conversion by molar mass, not a printed value.

Key:
Assay type in all cases: functional
Candida albicans = test: Antibacterial activity against Candida albicans ATCC 28366 by CLSI M7-A7 agar dilution method
Escherichia coli [1] = test: Antibacterial activity against Escherichia coli SC 9252 by CLSI M7-A7 agar dilution method
Klebsiella oxytoca [2] = test: Antibacterial activity against Klebsiella oxytoca ATCC 13182 by CLSI M7-A7 agar dilution method
Method in brief: (§1)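 Agar dilution on Mueller-Hinton agar with test substance at 0.25 to 32 μg/ml in twofold steps. Spots of about 10^4 CFU applied with a multipoint inoculator.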

Escherichia coli [3] = test: Antibacterial activity against Escherichia coli IH3080 assessed as growth inhibition at 10 ug after 18 hrs by […]
Klebsiella pneumoniae [4] = test: Antibacterial activity against Klebsiella pneumoniae by CLSI M7-A7 agar dilution method; method in brief: as §1
Escherichia coli [5] = test: Antibacterial activity against Escherichia coli IH3080 by CLSI M7-A7 agar dilution method
Acinetobacter baumannii [6] = test: Antibacterial activity against Acinetobacter baumannii ATCC 19606 by CLSI M7-A7 agar dilution method
Klebsiella oxytoca [7] = test: Antibacterial activity against Klebsiella oxytoca CCUG51683 by CLSI M7-A7 agar dilution method; method in brief: as §1
Enterobacter cloacae [8] = test: Antibacterial activity against Enterobacter cloacae CCUG52947 by CLSI M7-A7 agar dilution method
Enterobacter cloacae [9] = test: Antibacterial activity against Enterobacter cloacae ATCC 23355 by CLSI M7-A7 agar dilution method
Escherichia coli [10] = test: Antibacterial activity against Escherichia coli ATCC […] by CLSI M7-A7 agar dilution method
Escherichia coli [11] = test: Antibacterial activity against Escherichia coli IH3080 assessed as growth inhibition at 10 ug after 18 hrs by […] in presence of 1 ug/ml rifampin
Acinetobacter baumannii [12] = test: Antibacterial activity against Acinetobacter baumannii by CLSI M7-A7 agar dilution method
Citrobacter freundii = test: Antibacterial activity against Citrobacter freundii ATCC 8090 by CLSI M7-A7 agar dilution method
Serratia marcescens = test: Antibacterial activity against Serratia marcescens ATCC 8100 by CLSI M7-A7 agar dilution method; method in brief: as §1
Escherichia coli [13] = test: Antibacterial activity against Escherichia coli by CLSI M7-A7 agar dilution method; method in brief: as §1
Staphylococcus aureus = test: Antibacterial activity against Staphylococcus aureus ATCC 25923 by CLSI M7-A7 agar dilution method; method in brief: as §1
Enterobacter cloacae [14] = test: Antibacterial activity against Enterobacter cloacae by CLSI M7-A7 agar dilution method
Escherichia coli [15] = test: Antibacterial activity against Escherichia coli SC 9253 by CLSI M7-A7 agar dilution method; method in brief: as §1
Pseudomonas aeruginosa [16] = test: Antibacterial activity against Pseudomonas aeruginosa ATCC 27853 by CLSI M7-A7 agar dilution method; method in brief: as §1
Klebsiella pneumoniae [17] = test: Antibacterial activity against Klebsiella pneumoniae CCUG45421 by CLSI M7-A7 agar dilution method; method in brief: as §1
Acinetobacter baumannii [18] = test: Antibacterial activity against Acinetobacter baumannii F264 by Etest method in presence of NAB739
Acinetobacter baumannii [19] = test: (§2) Antibacterial activity against Acinetobacter baumannii ATCC 19606 by Etest method in presence of […] NAB739
Acinetobacter baumannii [20] = test: Antibacterial activity against Acinetobacter baumannii ATCC 19606 by Etest method
Pseudomonas aeruginosa [21] = test: Antibacterial activity against Pseudomonas aeruginosa ATCC 27853by Etest method in presence of 0.5 ug/ml NAB739
Method in brief: (§3)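 MICs of the antibiotic taken from E-strips on Mueller-Hinton agar, run both with and without peptide. […] Inoculum was prepared per the strip manufacturer, matching CLSI M2-A9.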

Acinetobacter baumannii [22] = test: Antibacterial activity against Acinetobacter baumannii F264 by Etest method in presence of 0.5 ug/ml NAB739
Acinetobacter baumannii [23] = test: as §2; remark: listed apart in the source
Acinetobacter baumannii [24] = test: Antibacterial activity against Acinetobacter baumannii ATCC 19606 by Etest method in presence of 0.5 ug/ml NAB739
Acinetobacter baumannii [25] = test: (§4) Antibacterial activity against Acinetobacter baumannii F264 by Etest method in presence of […] NAB739
Acinetobacter baumannii [26] = test: as §4; remark: listed apart in the source
Pseudomonas aeruginosa [27] = test: (§5) Antibacterial activity against Pseudomonas aeruginosa ATCC 27853by Etest method in presence of […] NAB739
Pseudomonas aeruginosa [28] = test: Antibacterial activity against Pseudomonas aeruginosa ATCC 27853by Etest method; method in brief: as §3
Acinetobacter baumannii [29] = test: Antibacterial activity against Acinetobacter baumannii F264 by Etest method in presence of 1 ug/ml NAB739
Acinetobacter baumannii [30] = test: Antibacterial activity against Acinetobacter baumannii ATCC 19606 by Etest method in presence of NAB739
Pseudomonas aeruginosa [31] = test: Antibacterial activity against Pseudomonas aeruginosa ATCC 27853by Etest method in presence of 2 ug/ml NAB739
Pseudomonas aeruginosa [32] = test: Antibacterial activity against Pseudomonas aeruginosa ATCC 27853by Etest method in presence of 1 ug/ml NAB739; method in brief: as §3
Acinetobacter baumannii [33] = test: Antibacterial activity against Acinetobacter baumannii ATCC 19606 by Etest method in presence of 1 ug/ml NAB739
Pseudomonas aeruginosa [34] = test: as §5; remark: listed apart in the source
Acinetobacter baumannii [35] = test: Antibacterial activity against Acinetobacter baumannii F264 by Etest method
Method in brief: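 E-strip MIC on Mueller-Hinton agar without added peptide; inoculum per manufacturer, matching CLSI M2-A9.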

Compound: POLYMYXIN B
- MIC (Candida albicans): > 32 µg/mL
- MIC (Escherichia coli [1]): > 32 µg/mL
- MIC (Klebsiella oxytoca [2]): 0.5 µg/mL
- inhibition zone (IZ) (Escherichia coli [3]): 120 mm2
- MIC (Klebsiella pneumoniae [4]): 0.5 µg/mL
- MIC (Escherichia coli [5]): 0.5 µg/mL
- MIC (Acinetobacter baumannii [6]): 1 µg/mL
- MIC (Klebsiella oxytoca [7]): 0.5 µg/mL
- MIC (Enterobacter cloacae [8]): 1 µg/mL
- MIC (Enterobacter cloacae [9]): 0.5 µg/mL
- MIC (Escherichia coli [10]): 1 µg/mL
- inhibition zone (IZ) (Escherichia coli [11]): 125 mm2
- MIC (Acinetobacter baumannii [12]): 0.5 µg/mL
- MIC (Citrobacter freundii): 1 µg/mL
- MIC (Serratia marcescens): > 32 µg/mL
- MIC (Escherichia coli [13]): 0.25 µg/mL
- MIC (Staphylococcus aureus): > 32 µg/mL
- MIC (Enterobacter cloacae [14]): 0.5 µg/mL
- MIC (Escherichia coli [15]): > 32 µg/mL
- MIC (Pseudomonas aeruginosa [16]): 1 µg/mL
- MIC (Klebsiella pneumoniae [17]): 1 µg/mL

Compound: C[C@@H](O)[C@H]1C(=O)N2C(C(=O)O)=C(S[C@@H]3CN[C@H](C(=O)N(C)C)C3)[C@H](C)[C@H]12 [MEROPENEM]
- fractional inhibitory concentration index (FICI) (Acinetobacter baumannii [18]): 0.281
- MIC (Acinetobacter baumannii [19]): 0.5 µg/mL
- MIC (Acinetobacter baumannii [20]): 1 µg/mL (≈ 2.61 µM)
- MIC (Pseudomonas aeruginosa [21]): 0.25 µg/mL
- MIC (Acinetobacter baumannii [22]): 1 µg/mL
- MIC (Acinetobacter baumannii [23]): 1 µg/mL
- MIC (Acinetobacter baumannii [24]): 0.25 µg/mL
- MIC (Acinetobacter baumannii [25]): 6 µg/mL
- MIC (Acinetobacter baumannii [26]): 32 µg/mL
- MIC (Pseudomonas aeruginosa [27]): 0.25 µg/mL
- MIC (Pseudomonas aeruginosa [28]): 0.25 µg/mL (≈ 0.652 µM)
- MIC (Acinetobacter baumannii [29]): 0.38 µg/mL
- fractional inhibitory concentration index (FICI) (Acinetobacter baumannii [30]): 0.5
- MIC (Pseudomonas aeruginosa [31]): 0.25 µg/mL
- MIC (Pseudomonas aeruginosa [32]): 0.25 µg/mL
- MIC (Acinetobacter baumannii [33]): 0.125 µg/mL
- MIC (Pseudomonas aeruginosa [34]): 0.25 µg/mL
- MIC (Acinetobacter baumannii [35]): > 32 µg/mL
